# Screening data from PubChem BioAssay.
# Most compounds without a hit are left out; they make up all but 1.9% or so of the library.
# PLCg1 inh = PLC-gamma1 (human) inhibition, primary screen; P19174; purified PLC-gamma1, fluorogenic substrate, fluorescence; inhibition, % at 12.2 µM; 0.84% of 370,000 active; in the data active means inhibition above about 9.5%
# HGIII-sPLA2 inh = Blocks human group III sPLA2 activity | inhibition, % at 12.2 µM | QFRET BODIPY PC-A2 liposome hydrolysis, fluorescence | 0.56% of 370,000 active | Q9NZ20;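 active means inhibition above mean plus 3 SD of compounds lying within the high and low control bounds, cut at about 19% in these data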;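 further: 0% = median of test compound wells and 100% = no enzyme DMSO wells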
# PLC-beta3 inh = PLC-beta3 (human) inhibition, primary screen | Q01970 | Purified PLC-beta3, fluorogenic substrate, fluorescence | inhibition, % at 12.2 µM | 0.18% of 370,000 active | AID 720704; in the data active means inhibition above about 11%;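 further: 0% = median of compound wells on plate and 100% = full blocker control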
# TbMetRS inhib = blocks T. brucei methionyl-tRNA synthetase activity; purified T. brucei MetRS, ATP depletion, Kinase-Glo luminescence; 0.4% of 360,000 active; inhibition, % at 11.9 µM;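 active means inhibition above a per-plate cutoff of the control wells' mean inhibition plus 3 SD, cut at about 5.5% in these data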;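 further: 0% = DMSO wells median and 100% = median of wells with control inhibitor compound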
#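 Dosing: 11.9 µM compound single dose, 0.9% DMSO; Assay system: purified T. brucei MetRS enzyme; Measured by: Kinase-Glo luciferase luminescence reporting remaining unconsumed ATP; Schedule: 15 min plus 2 h at 25 °C.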
# hGIII sPLA2 conf = human GIII-sPLA2 inhibition, confirmation. shares compounds with HGIII-sPLA2 inh. recombinant hGIII-sPLA2, BODIPY PC-A2 QFRET fluorescence. inhibition, % at 12.2 µM. 34% of 2,000 active. AID 743280;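 active means mean inhibition across triplicates above the hit cutoff set in the earlier primary screen, cut at about 19% in these data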;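 further: 0% = enzyme with DMSO and 100% = DMSO wells lacking enzyme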
# 535nm interf = counter-screen for HGIII-sPLA2 inhibitors: 535nm fluorescence interference; shares compounds with HGIII-sPLA2 inh; inhibition, % at 12.2 µM; BODIPY FL product fluorescence interference, QFRET; 8.5% of 2,000 active;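 active means average inhibition above the solvent-only control mean plus 3 SD, cut at about 6% in these data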;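 further: 0% = DMSO with substrate plus product and 100% = DMSO with substrate alone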
# BODIPY interf DR = interferes with 535nm fluorescence in dose response counter-screen | IC50, µM | shares compounds with HGIII-sPLA2 inh | AID 743455 | 240 tested, under 10 active | BODIPY FL product fluorescence interference, cell-free;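 active means IC50 at or below 10 µM; inactive means IC50 above 10 µM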
# * hit, by the source's call; i = inactive; x = not tested or not shown.
SMILES,PLCg1 inh,HGIII-sPLA2 inh,PLC-beta3 inh,TbMetRS inhib,hGIII sPLA2 conf,535nm interf,others
CCn1c(S(=O)(=O)O)nc2ccccc21,1.6,19.9*,-11.8,0.4,0.2,-2.6,
Cc1ccc(NC(=O)CN(C)C(=O)CSc2ccccc2F)cc1,0.7,-8.0,0.1,-0.3,x,x,
Cc1ccc(OCC(=O)N[C@@H](C)c2nnc3ccccn23)cc1C,-2.3,-2.0,-8.8,0.3,x,x,
O=C(Nc1ccc(N2CCCCCC2)cc1)c1ccc[nH]1,-2.8,22.0*,-12.3,-0.1,33.5*,-5.8,BODIPY interf DR=>122
CCCC(=O)Nc1nc2ccc(OC)cc2s1,5.9,-1.5,0.7,-0.6,x,x,
COc1ccc(Cl)cc1-c1n[nH]c(=S)n1C,5.9,24.0*,-3.0,-0.2,15.8,-1.8,
O=C(c1ccc(NC(=S)Nc2ccc(Cl)c(Cl)c2)cc1)N1CCCC1,0.7,19.5*,-2.6,-1.1,6.4,-2.8,
CCOC(=S)SCC(=O)Nc1ncc(C)s1,-2.2,20.2*,-9.4,-0.7,-6.7,-6.7,
CCN1C(=O)/C(=C\C=C2/C=CC=CN2CC)SC1=S,-6.4,24.9*,-4.9,-0.6,26.8*,-1.6,
O=C(Cc1ccc(Cl)cc1)Nc1cccnc1Cl,-0.8,-4.4,3.3,-0.2,x,x,
CCCCS(=O)(=O)N1CCCc2nc(-c3ccc(Br)cc3)ccc21,2.2,-2.0,1.0,x,x,x,
CC1CCCN(C(C(=O)NC2CCCCC2)c2cc3c(cc2[N+](=O)[O-])OCO3)C1 (stereo not given),-8.6,19.7*,-14.2,-1.7,1.5,-16.3,
CCCCc1n[nH]c(=S)n1Cc1ccc(Cl)cc1,0.5,19.6*,0.3,-0.1,25.8*,-1.2,
Cc1c(NC(=S)N/N=C/c2ccc(Br)cc2)c(=O)n(-c2ccccc2)n1C,-3.1,20.4*,-8.1,-0.2,20.3*,-9.4,
Cc1occc1C(=O)NNC(=S)Nc1ccccc1C(F)(F)F,-1.6,21.4*,-1.3,0.1,26.6*,-4.2,
COc1ccc(CN(C)C(=O)C2CCCN(c3nc4ccccc4o3)C2)cc1 (stereo not given),-0.7,-2.9,-2.3,x,x,x,
O=C(CSCc1ccccc1)NNC(=S)Nc1cccc(Cl)c1Cl,-0.6,38.0*,-1.3,-0.3,35.1*,3.5,BODIPY interf DR=>122
CCCCCCCCN1C(=O)[C@@H](CC(=O)N2CCOCC2)C[C@@]2(C(=O)OC)C1=C[C@H](C1CCCC1)O[C@@H]2C,2.3,-3.8,9.1,x,x,x,
Cc1[nH]c2ccccc2c1NC(=O)CN1CCN(C(=O)c2ccco2)CC1,-35.0,-3.1,-54.3,0.1,x,x,
CCCn1c(=S)[nH]c2cc(Cl)ccc21,-1.8,20.9*,-12.7,0.0,8.7,-5.0,
Cc1cc(N/C(=C\C(=O)c2ccccc2)c2ccccc2)ccc1Br,1.5,2.7,2.2,x,x,x,
CCC(C)NC(=O)CN1C(=O)C2CCCCN2C(=O)c2ccccc21 (stereo not given),-2.5,-0.1,-0.2,x,x,x,
CC(C)n1c(=S)[nH]c2scc(-c3cccs3)c2c1=O,-3.2,23.4*,-12.9,-0.5,47.7*,9.6*,
COc1ccc(CCNC(=O)Nc2ccc3c(c2)[C@@]2(CC(=O)N(CC(C)C)C2c2ccccc2)C(=O)N3C)cc1OC (stereo not given in full),-0.9,-9.2,0.1,x,x,x,
Cc1ccccc1-c1ccc2c(c1)[C@@H]1C[C@H]3[C@@H](CN1CC2)[C@H](C)OC(C1CCCCC1)N3C (stereo not given in full),-15.8,-3.5,-23.2,x,x,x,
SMILES,PLCg1 inh,HGIII-sPLA2 inh,PLC-beta3 inh,TbMetRS inhib,hGIII sPLA2 conf,535nm interf,others
COC(=O)N1Cc2ccnnc2CC1c1ccccc1-c1ccc(F)cc1 (stereo not given),0.8,7.4,4.2,x,x,x,
COc1cccc(NC(=O)CN(C)C(=O)c2ccc(-n3cncn3)c([N+](=O)[O-])c2)c1,-4.0,1.9,-4.8,1.1,x,x,
COc1ccc(Br)cc1CN(C)C(C)C(=O)Nc1cc([N+](=O)[O-])ccc1OC (stereo not given),2.1,19.8*,-1.4,-0.3,8.1,-7.7,
O=C1Nc2ccccc2C(=O)N2[C@H](c3ccccc3)[C@@H]3C(=O)N(Cc4ccccc4)C(=O)[C@@H]3[C@H]12,-2.4,-7.8,-4.3,0.2,x,x,
Cc1ccccc1Nc1ccc(S(=O)(=O)N2CCOCC2)cc1[N+](=O)[O-],5.9,19.9*,1.6,1.0,6.7,-9.2,
N/C(=N\OC(=O)c1ccc(Cl)cc1Cl)c1ccncc1,-4.2,11.1,-6.4,-0.6,x,x,
CC(C)CCNC(=S)Nc1ccc2nc3n(c(=O)c2c1)CCCCC3,-1.8,19.9*,-0.8,0.6,12.6,-12.5,
CCCNC(=O)c1ccc2c(=O)c(O)c(-c3cccc(Br)c3)[nH]c2c1,i,19.6*,i,-0.3,10.0,-2.8,
CS(=O)(=O)N1CCCC(C(=O)NCc2cccs2)C1 (stereo not given),3.3,20.0*,-1.1,0.2,-3.5,-0.9,
N#Cc1ccc(S(=O)(=O)NC(=O)[C@H]2O[C@@H](n3ccc(=O)[nH]c3=O)[C@H](O)[C@@H]2O)cc1,7.3,8.8,8.2,x,x,x,
CCCCC(=O)Oc1cc(C)[nH]c(=O)c1[N+](=O)[O-],7.0,20.7*,-2.1,-0.2,1.1,-5.2,
CCOc1ccccc1NC(=S)N1CCN(c2ccccc2)CC1,-4.5,23.9*,-2.6,-0.4,26.5*,-3.9,
CN(C)S(=O)(=O)c1cccc(C(=O)Nc2ccc(N3CCOCC3)cc2)c1,4.6,24.5*,-4.1,-0.3,3.7,-1.9,
Nc1c(C(=O)Nc2ccccc2F)sc2nc(-c3ccco3)ccc12,i,19.4*,i,0.2,10.3,-5.4,
COC(=O)c1c(Sc2ccccc2)c2ccccc2n1C,-1.8,19.5*,-8.7,-0.6,0.9,-4.1,
O=C(NCCO)C1(C(=O)C2CC2)CC(c2ccccc2C(F)(F)F)=NO1 (stereo not given),-1.1,1.2,-0.8,x,x,x,
Cc1cccc(NC(=S)NNC(=O)c2ccc3c(c2)OCO3)c1,-2.5,22.9*,-0.8,0.2,42.9*,-0.3,BODIPY interf DR=>122
Nc1[nH]c(C(=O)c2ccccc2)c(-c2ccccc2C(F)(F)F)c1C(=O)c1cccs1,-12.7,19.8*,-19.0,-1.6,9.9,-5.9,
O=C(NC1CCCCN(Cc2cccc(F)c2)C1=O)c1ccc(-c2ccccc2)cc1 (stereo not given),1.4,-0.2,-1.7,x,x,x,
C/C(=N\OCC(=O)Nc1nc2ccccc2s1)c1ccccc1,1.8,19.3*,3.1,0.5,0.3,-1.9,
CCCCNC(=S)N/N=C/c1cccc(OCC)c1O,-185.0,24.3*,-268.2,-0.5,28.1*,-5.2,BODIPY interf DR=>122
CCOc1cccc(/C=N/NC(=S)Nc2ccccc2[N+](=O)[O-])c1O,-7.4,24.1*,-9.6,-0.4,51.6*,13.8*,
CCCS(=O)(=O)NC(=O)C1(C)CCN(C(=O)c2cc(C)oc2C)C1 (stereo not given),0.6,5.0,-3.1,0.3,x,x,
